UBC9 SUMO inh – inhibitors of in vitro SUMOylation cascade, primary screen, biochemical, HTRF, uHTS; HTRF SUMOylation assay, SAE1/SAE2 + UBC9; inhibition, % at 35 µM; 290,000 compounds, 0.36% hits; AID 2006, 2009; in the data active = inhibition above about 50%, passing the limit was not always enough
Target sequence (P63279 whole entry, looked up): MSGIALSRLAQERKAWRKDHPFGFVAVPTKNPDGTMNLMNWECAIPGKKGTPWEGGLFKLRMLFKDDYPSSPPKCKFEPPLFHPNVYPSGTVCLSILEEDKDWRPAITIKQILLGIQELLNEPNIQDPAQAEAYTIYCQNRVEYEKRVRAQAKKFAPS
ALR inh – inhibitors of human ALR sulfhydryl oxidase, primary screen, biochemical, H2O2 detection, HRP-luminol luminescence, single point. purified ALR, DTT oxidation. 290,000 compounds, 3.8% hits. FAD-linked sulfhydryl oxidase ALR (Homo sapiens), P55789. AID 485317, 2010. inhibition, % (no concentration beside the values);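 active = mean replicate inhibition above about 79%, with every replicate also reaching it, limit read from the data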
UBC13 polyUb – UBC13 polyubiquitin chain formation inhibitors, primary screen, biochemical, TR-FRET, uHTS; Ubiquitin-conjugating enzyme E2 N (Homo sapiens), P61088; inhibition, % at 20 µM; 330,000 compounds, 0.47% hits; AID 485273, 2010; in the data active = inhibition above about 45%, passing the limit was not always enough
Target sequence (P61088 whole entry, looked up): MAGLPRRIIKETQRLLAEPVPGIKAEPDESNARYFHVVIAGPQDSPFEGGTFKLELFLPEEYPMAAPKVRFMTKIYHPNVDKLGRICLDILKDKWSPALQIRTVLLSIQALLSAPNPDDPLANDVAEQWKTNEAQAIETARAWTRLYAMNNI
PREPL inhibitor – PREPL enzyme inhibitors, primary screen, biochemical, fluorescence polarization; 320,000 compounds, 0.68% hits; inhibition, % at 5.96 µM; AID 2751, 2010; recombinant PREPL, fluorescence polarization activity-based probe; Prolyl endopeptidase-like (Homo sapiens), Q4J6C6; in the data active = inhibition above about 43%;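 also: 0% = enzyme with DMSO and 100% = wells lacking enzyme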
Rin1-Abl PPI inh – inhibitors of Rin1-Abl protein binding, primary screen, biochemical, TR-FRET; Tyrosine-protein kinase ABL1 (Homo sapiens) + Ras and Rab interactor 1 (Homo sapiens), …; inhibition, % at 7.35 µM; 360,000 compounds, 0.4% hits; AID 588664, 2011; in the data active = inhibition above about 5%, passing the limit was not always enough
RBBP9 inh – human RBBP9 inhibitors, primary screen, biochemical, fluorescence polarization, FP-Rh probe, HTS; Serine hydrolase RBBP9 (Homo sapiens), O75884; recombinant RBBP9; inhibition, % at 7.94 µM; 220,000 compounds, 0.2% hits; AID 1515, 2009;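 active = inhibition above the campaign mean of all tested compounds plus 3 SD, cut at about 14% in these data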;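 also: plate controls were DMSO wells with RBBP9 for no effect and wells lacking RBBP9 protein for full effect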
Target sequence (O75884 whole entry, looked up): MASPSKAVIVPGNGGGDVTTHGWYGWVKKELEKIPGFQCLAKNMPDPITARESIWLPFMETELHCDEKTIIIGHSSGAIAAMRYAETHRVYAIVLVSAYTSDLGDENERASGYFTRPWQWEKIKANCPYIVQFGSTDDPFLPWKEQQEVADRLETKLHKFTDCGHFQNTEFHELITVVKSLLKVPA
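Measured by – fluorescence polarization · Test system – RBBP9 protein · Input – 2.5 µM RBBP9 dispensing solution, before mixing · Measure – percent inhibition from mP, scaled between DMSO and no-protein wells · Benchmarks – DMSO-treated enzyme wells and wells lacking RBBP9 · Times – preincubation 30 min plus labeling 45 min at 25 °C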
An asterisk follows results filed as active. Most compounds without a hit are left out; they make up all but 4.3% or so of the library.

Results for O=C(O)CN1C(=O)/C(=C\c2cccc(OCc3ccc(F)cc3)c2)SC1=S ?
UBC9 SUMO inh: 26; ALR inh: 68; UBC13 polyUb: -16; Rin1-Abl PPI inh: 0

Results for NC(CSS(=O)(=O)O)=NCCC12CC3CC(CC(O)(C3)C1)C2 ?
UBC9 SUMO inh: 14; ALR inh: 85*; UBC13 polyUb: -2; PREPL inhibitor: -2; Rin1-Abl PPI inh: -1; RBBP9 inh: 3

How did COC(=O)C(C)Oc1ccc(Cl)c(CN2OCC(C)(C)C2=O)c1 (centres undefined) do in these assays?
ALR inh: -12; UBC13 polyUb: 2; PREPL inhibitor: 2; Rin1-Abl PPI inh: 2

How did COCC(C)n1c(C)cc(C(=O)CSc2ccc(NC(C)=O)cc2)c1C (centres undefined) do in these assays?
UBC9 SUMO inh: 15; ALR inh: 98*; UBC13 polyUb: -7; PREPL inhibitor: -1; Rin1-Abl PPI inh: 1; RBBP9 inh: 6

How did NC(N)=NCC(O)CN(c1ccccc1)c1ccccc1 (centres undefined) do in these assays?
UBC9 SUMO inh: 2; ALR inh: 99*; UBC13 polyUb: 12; PREPL inhibitor: 32; Rin1-Abl PPI inh: 1; RBBP9 inh: -4

How did CC1(C)CC(=O)C2=C(C1)OC1OC(=O)CC21C (centres undefined) do in these assays?
UBC9 SUMO inh: 9; ALR inh: -15; UBC13 polyUb: 7; PREPL inhibitor: 2; Rin1-Abl PPI inh: -1; RBBP9 inh: -4

How did COc1ccc(C2Nc3ccccc3C(=O)N2NS(=O)(=O)c2ccc(C)cc2)c(OC)c1 (centres undefined) do in these assays?
UBC9 SUMO inh: 3; ALR inh: -3; UBC13 polyUb: 11; PREPL inhibitor: -14; Rin1-Abl PPI inh: 0

How did Cc1[nH]c2ccccc2c1C1=CC(=O)C=CC1=O do in these assays?
Rin1-Abl PPI inh: 1

What do the screens show for `COc1ccc(Nc2cc(C)nc3ccc(OC)cc23)cc1`?
UBC9 SUMO inh: 8; ALR inh: 5; UBC13 polyUb: -3; PREPL inhibitor: 30; Rin1-Abl PPI inh: -2

Results for O=S(=O)(NCc1nnc2ccccn12)c1ccc(Cl)cc1 ?
ALR inh: 4; UBC13 polyUb: 0; PREPL inhibitor: -3; Rin1-Abl PPI inh: 1

Results for CN1C/C(=C\c2ccc(N3CCOCC3)cc2)C(=O)/C(=C/c2ccc(N3CCOCC3)cc2)C1 ?
UBC9 SUMO inh: 2; ALR inh: 79*; UBC13 polyUb: -59; PREPL inhibitor: -4; Rin1-Abl PPI inh: -7; RBBP9 inh: -5

Results for O=[S@]1Oc2ccccc2-c2ccccc21 ?
ALR inh: 22; UBC13 polyUb: -3; PREPL inhibitor: 0; Rin1-Abl PPI inh: 1

What do the screens show for `c1ccc(-c2nc(CSc3nnc(-c4cccs4)o3)cs2)cc1`?
ALR inh: 98*; UBC13 polyUb: 12; PREPL inhibitor: -8; Rin1-Abl PPI inh: -6; RBBP9 inh: -5

What do the screens show for `CCOC(=O)C1CCCN(C2=NC(=O)/C(=C/c3ccc(O)c(OCC)c3)S2)C1` (centres undefined)?
UBC9 SUMO inh: 24; ALR inh: 96*; UBC13 polyUb: -18; PREPL inhibitor: 8; Rin1-Abl PPI inh: -4

How did O=C(COC(=O)c1ccc(Cl)nc1)NCCC1=CCCCC1 do in these assays?
UBC9 SUMO inh: -2; ALR inh: 88*; UBC13 polyUb: -5; PREPL inhibitor: -4; Rin1-Abl PPI inh: -2; RBBP9 inh: 1

What do the screens show for `CC(C)CC1C(=O)N(Cc2cn(CC3CCCCC3)nn2)CCS(=O)(=O)N1Cc1ccc(-c2cccc(CO)c2)cc1` (centres undefined)?
Rin1-Abl PPI inh: -2

Results for NC1=NC[C@H](Cc2ccc(O)cc2)N1CC1CCCCC1 ?
UBC9 SUMO inh: 10; ALR inh: 90*; UBC13 polyUb: 14; PREPL inhibitor: 5; Rin1-Abl PPI inh: 2

How did CCn1nc(CC(C)C)cc1C(=O)N1CCCC(Nc2ccc(OC)cc2)C1 (centres undefined) do in these assays?
UBC9 SUMO inh: 10; ALR inh: 98*; UBC13 polyUb: -7; PREPL inhibitor: 15; Rin1-Abl PPI inh: 9

How did CSc1nnc2c(n1)c(C)nn2-c1cccc(C)c1 do in these assays?
UBC9 SUMO inh: 3; ALR inh: 95*; UBC13 polyUb: -17; PREPL inhibitor: 12; Rin1-Abl PPI inh: 3; RBBP9 inh: 5

What do the screens show for `COc1ccc(/C=c2\s/c(=C\C(=O)C(C)(C)C)[nH]c2=O)cc1O`?
UBC9 SUMO inh: 12; ALR inh: 89*; UBC13 polyUb: -24; PREPL inhibitor: 10; Rin1-Abl PPI inh: 3; RBBP9 inh: 11

Results for NS(=O)(=O)c1ccc(CCNC(=O)C2CCCN2S(=O)(=O)c2cccc3nsnc23)cc1 (centres undefined) ?
UBC9 SUMO inh: 5; ALR inh: -3; UBC13 polyUb: -1; PREPL inhibitor: 3; Rin1-Abl PPI inh: 0

How did COc1ccc(NS(=O)(=O)c2cc(NC(=O)c3cc(F)c(F)cc3Cl)ccc2N2CCOCC2)cc1 do in these assays?
ALR inh: -8; UBC13 polyUb: -5; PREPL inhibitor: 7; Rin1-Abl PPI inh: 3

Results for CCCCCCSc1nc(O)c(C2OC(=O)c3c2ccc(OC)c3OC)c(=O)n1CC (centres undefined) ?
UBC9 SUMO inh: 1; ALR inh: 98*; UBC13 polyUb: -8; PREPL inhibitor: -3; Rin1-Abl PPI inh: 1; RBBP9 inh: -3

What do the screens show for `Cc1cc(C)cc(NC(=O)CSc2nc3c(c(=O)[nH]2)CN(Cc2ccc(F)cc2)CC3)c1`?
UBC9 SUMO inh: -1; ALR inh: -32; UBC13 polyUb: -10; PREPL inhibitor: -3; Rin1-Abl PPI inh: -3; RBBP9 inh: -6

Results for Cc1oc(-c2ccc(Cl)cc2)nc1CS(=O)CC(=O)NCc1ccco1 (centres undefined) ?
UBC9 SUMO inh: 4; ALR inh: 99*; UBC13 polyUb: -5; PREPL inhibitor: -12; Rin1-Abl PPI inh: 0

How did CN(Cc1ccccc1)C(=O)COC(=O)c1c[nH]c2ccccc12 do in these assays?
Rin1-Abl PPI inh: -5

What do the screens show for `O=C(N/N=C/c1ccsc1)C1CC1`?
UBC9 SUMO inh: 6; ALR inh: -15; UBC13 polyUb: -14; PREPL inhibitor: 2; Rin1-Abl PPI inh: 0; RBBP9 inh: -2

Results for CN(C)/C=N/c1nc2nccc(-c3cccnc3)n2n1 ?
UBC9 SUMO inh: 65*; ALR inh: -1; UBC13 polyUb: 11; PREPL inhibitor: 9; Rin1-Abl PPI inh: 3; RBBP9 inh: -5

Results for CCOc1ccccc1N=c1oc2cc(O)ccc2cc1C(=O)NCC1CCCO1 (centres undefined) ?
UBC9 SUMO inh: 12; ALR inh: 98*; UBC13 polyUb: -10; PREPL inhibitor: 12; Rin1-Abl PPI inh: 3; RBBP9 inh: -1

What do the screens show for `NC(=O)C1CCN(c2nc(-c3ccc(Br)cc3)cs2)CC1`?
UBC9 SUMO inh: 2; UBC13 polyUb: 2; PREPL inhibitor: 24; Rin1-Abl PPI inh: -1; RBBP9 inh: -5
